≈ marks a conversion by molar mass, not a printed value. Calls of active or inactive are those of the source. The rule behind the calls is not given here.
Key:
[1] = test system: Bacillus subtilis; assay: Antibacterial activity against Bacillus subtilis MTCC 441 at 1 ug/ml after 24 hrs by cup-plate method; format: functional, organism-based
Summary of the method: (§1)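 Cup-plate diffusion in nutrient agar, incubated 24 h at 37 °C. Compounds dissolved in DMF and tested at the single concentration given in the line. DMF served as the solvent control and ciprofloxacin as the reference standard. Read-out is the zone of inhibition diameter in mm.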

[2] = test system: Bacillus subtilis; assay: Antibacterial activity against Bacillus subtilis MTCC 441 at 10 ug/ml after 24 hrs by cup-plate method relative to ciprofloxacin; format: functional, organism-based
[3] = test system: Bacillus subtilis; assay: Antibacterial activity against Bacillus subtilis MTCC 441 at 100 ug/ml after 24 hrs by cup-plate method relative to ciprofloxacin; format: functional, organism-based
[4] = test system: Bacillus subtilis; assay: Antibacterial activity against Bacillus subtilis MTCC 441 at 500 ug/ml after 24 hrs by cup-plate method; format: functional, organism-based; summary of the method: as §1
[5] = test system: Bacillus subtilis; assay: Antibacterial activity against Bacillus subtilis MTCC 441 after 24 hrs; format: functional; details: MTCC 441, 24 h
Summary of the method: (§2)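 MIC was taken as the lowest concentration giving 100% growth inhibition relative to a drug-free control, after 24 h at 37 °C in nutrient agar. Compounds were dissolved in DMF, and ciprofloxacin was the reference.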

[6] = test system: Bacillus subtilis; assay: Antibacterial activity against Bacillus subtilis MTCC 441 at 200 ug/ml after 24 hrs by cup-plate method; format: functional, organism-based; summary of the method: as §1
[7] = test system: Escherichia coli; assay: Antibacterial activity against Escherichia coli MTCC 443 at 1 ug/ml after 24 hrs by cup-plate method; format: functional, organism-based; summary of the method: as §1
[8] = test system: Escherichia coli; assay: Antibacterial activity against Escherichia coli MTCC 443 at 10 ug/ml after 24 hrs by cup-plate method relative to ciprofloxacin; format: functional, organism-based
[9] = test system: Escherichia coli; assay: Antibacterial activity against Escherichia coli MTCC 443 at 100 ug/ml after 24 hrs by cup-plate method relative to ciprofloxacin; format: functional, organism-based
[10] = test system: Escherichia coli; assay: Antibacterial activity against Escherichia coli MTCC 443 at 200 ug/ml after 24 hrs by cup-plate method; format: functional, organism-based; summary of the method: as §1
[11] = test system: Escherichia coli; assay: Antibacterial activity against Escherichia coli MTCC 443 at 500 ug/ml after 24 hrs by cup-plate method; format: functional, organism-based; summary of the method: as §1
[12] = test system: Escherichia coli; assay: Antibacterial activity against Escherichia coli MTCC 443 after 24 hrs; format: functional; details: MTCC 443, 24 h; summary of the method: as §2
[13] = test system: Streptomyces griseus; assay: Antibacterial activity against Streptomyces griseus MTCC 1540 at 1 ug/ml after 24 hrs by cup-plate method; format: functional, organism-based; summary of the method: as §1
[14] = test system: Streptomyces griseus; assay: Antibacterial activity against Streptomyces griseus MTCC 1540 at 10 ug/ml after 24 hrs by cup-plate method relative to ciprofloxacin; format: functional, organism-based
[15] = test system: Streptomyces griseus; assay: Antibacterial activity against Streptomyces griseus MTCC 1540 at 100 ug/ml after 24 hrs by cup-plate method; format: functional, organism-based; summary of the method: as §1
[16] = test system: Streptomyces griseus; assay: Antibacterial activity against Streptomyces griseus MTCC 1540 at 200 ug/ml after 24 hrs by cup-plate method; format: functional, organism-based; summary of the method: as §1
[17] = test system: Streptomyces griseus; assay: Antibacterial activity against Streptomyces griseus MTCC 1540 at 500 ug/ml after 24 hrs by cup-plate method; format: functional, organism-based; summary of the method: as §1
[18] = test system: Streptomyces griseus; assay: Antibacterial activity against Streptomyces griseus MTCC 1540 after 24 hrs; format: functional; details: MTCC 1540, 24 h; summary of the method: as §2
[19] = test system: Candida albicans; assay: Antifungal activity against Candida albicans MTCC 227 at 30 ug/ml after 48 hrs by cup-plate method; format: functional; details: MTCC 227, 48 h, read-out: DIZ
Summary of the method: (§3)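 Cup-plate diffusion on Sabouraud's dextrose agar, incubated 48 h at 28 °C. Compounds in DMF, which also served as the control, with fluconazole as the reference standard.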

[20] = test system: Aspergillus niger; assay: Antifungal activity against Aspergillus niger MTCC 282 at 30 ug/ml after 48 hrs by cup-plate method; format: functional; details: MTCC 282, 48 h, read-out: DIZ; summary of the method: as §3
[21] = test system: Bacillus subtilis; assay: Antibacterial activity against Bacillus subtilis MTCC 441 at 10 ug/ml after 24 hrs by cup-plate method; format: functional, organism-based; summary of the method: as §1
[22] = test system: Bacillus subtilis; assay: Antibacterial activity against Bacillus subtilis MTCC 441 at 200 ug/ml after 24 hrs by cup-plate method relative to ciprofloxacin; format: functional, organism-based
[23] = test system: Escherichia coli; assay: Antibacterial activity against Escherichia coli MTCC 443 at 10 ug/ml after 24 hrs by cup-plate method; format: functional, organism-based; summary of the method: as §1
[24] = test system: Escherichia coli; assay: Antibacterial activity against Escherichia coli MTCC 443 at 200 ug/ml after 24 hrs by cup-plate method relative to ciprofloxacin; format: functional, organism-based
[25] = test system: Streptomyces griseus; assay: Antibacterial activity against Streptomyces griseus MTCC 1540 at 10 ug/ml after 24 hrs by cup-plate method; format: functional, organism-based; summary of the method: as §1
[26] = test system: Streptomyces griseus; assay: Antibacterial activity against Streptomyces griseus MTCC 1540 at 200 ug/ml after 24 hrs by cup-plate method relative to ciprofloxacin; format: functional, organism-based
[27] = test system: Bacillus subtilis; assay: Antibacterial activity against Bacillus subtilis MTCC 441 at 100 ug/ml after 24 hrs by cup-plate method; format: functional, organism-based; summary of the method: as §1

Structure (SMILES) | Activity [1] | Activity [2] | Activity [3] | Activity [4] | MIC [5] | Activity [6] | Activity [7] | Activity [8] | Activity [9] | Activity [10] | Activity [11] | MIC [12] | Activity [13] | Activity [14] | Activity [15] | Activity [16] | Activity [17] | MIC [18] | zone of inhibition at 30 µg/mL [19] | zone of inhibition at 30 µg/mL [20] | also measured
Sc1nnc(CCNc2nc3ccccc3s2)n1/N=C/c1ccccc1Cl | inactive | Active | inactive | Active | 200 µg/mL (≈ 482 µM) | Active | inactive | Active | Active | Active | Active | 200 µg/mL (≈ 482 µM) | inactive | Active | inactive | Active | Active | 200 µg/mL (≈ 482 µM) | 22 mm | 16 mm | 
Sc1nnc(CCNc2nc3ccccc3s2)n1/N=C/c1ccccc1 | inactive |  | inactive | Active | 500 µg/mL (≈ 1310 µM) |  | inactive |  | inactive |  | Active | 500 µg/mL (≈ 1310 µM) | inactive |  | inactive |  | Active | 500 µg/mL (≈ 1310 µM) | 22 mm | 16 mm | Activity [21]: inactive; Activity [22]: Active; Activity [23]: inactive; Activity [24]: Active; Activity [25]: inactive; Activity [26]: Active
Oc1ccc(/C=N/n2c(S)nnc2CCNc2nc3ccccc3s2)cc1 | inactive | inactive |  | Active | 100 µg/mL (≈ 252 µM) | Active | inactive | inactive | Active | Active | Active | 200 µg/mL (≈ 504 µM) | inactive | inactive | Active | Active | Active | 100 µg/mL (≈ 252 µM) | 22 mm | 10 mm | Activity [27]: Active
OC(Cn1cncn1)(Cn1cncn1)c1ccc(F)cc1F [FLUCONAZOLE] |  |  |  |  |  |  |  |  |  |  |  |  |  |  |  |  |  |  | 22 mm | 22 mm | 
